Experimental findings from ChEMBL document CHEMBL5247599, “New β-arylchalcogeno amines with procognitive properties targeting Carbonic Anhydrases and Monoamine Oxidases” (Eur J Med Chem, 2022) are described below.

Data set [1] deals with Mus musculus. As to the kind of experiment: Pro-cognitive activity in C57Bl6 mouse assessed as attenuation of long-term memory deficit by measuring increase in exploration time for novel object at 50 nmol/uL, icv measured after 24 hrs by novel object recognition test. In kind it is functional, organism-based. In outline:
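Male adult C57Bl6 mice (8–9 weeks), lateral-ventricle cannula implanted one week before. 10-min habituation to empty open-field arena; 24 h later, 5-min acquisition with two identical objects, followed immediately by 5 µL i.c.v. infusion at 1 µL/min. 5-min retention test 24 h after acquisition with one familiar and one novel object; percentage exploration time per object, two-way ANOVA with Bonferroni.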

In data set [2] the test system is Mus musculus. As to the kind of experiment: Pro-cognitive activity in C57Bl6 mouse assessed as attenuation of long-term memory deficit by measuring increase in exploration time for novel object by measuring discrimination index at 50 nmol/uL, icv measured after 24 hrs by novel object recognition test. It is filed as functional. In outline:
(§1)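 Novel object recognition in adult male C57Bl6 mice. Habituation was 10 min in an empty arena. Twenty-four hours later, mice explored two identical objects for 5 min, then received an immediate 5 µL lateral-ventricle infusion at 1 µL/min. A 5-min retention test with one familiar and one novel object followed 24 h later. Scores were % exploration time and DI = (tN−tF)/(tN+tF).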

Data set [3] deals with Mus musculus. In words: Pro-cognitive activity in C57Bl6 mouse assessed as attenuation of long-term memory deficit by measuring increase in exploration time for novel juvenile at 25 nmol/uL, icv measured after 48 hrs by novel object recognition test. It is filed as functional, organism-based. In outline:
(§2)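 Male adult C57Bl6 mice (8–9 weeks), lateral-ventricle cannula implanted 7 days earlier. Social recognition: 10-min habituation to arena with two empty cups; 24 h later 10-min acquisition with an unfamiliar juvenile (3–4 weeks) under one wire cup. Immediately after, 5 µL i.c.v. infusion at 1 µL/min. Retention at 48 h with familiar and novel juvenile; percentage time exploring each cup (snout-to-cup contact).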

The test system of data set [4] is Mus musculus. In words: Pro-cognitive activity in C57Bl6 mouse assessed as attenuation of long-term memory deficit by measuring increase in exploration time for novel juvenile at 50 nmol/uL, icv measured after 48 hrs by novel object recognition test. It is filed as functional, organism-based. In outline: as §2
Data set [5] has as its system Mus musculus. In words: Pro-cognitive activity in C57Bl6 mouse assessed as attenuation of long-term memory deficit by measuring increase in exploration time for novel juvenile by measuring discrimination index at 25 nmol/uL, icv measured after 48 hrs by novel object recognition test. It is filed as functional. The method in brief:
(§3)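 Social recognition in adult male C57Bl6 mice with intracerebroventricular cannulae. Habituation was 10 min with two empty cups. Twenty-four hours later, a novel 3–4-week-old juvenile was placed under one cup for 10 min of exploration, followed immediately by a 5 µL infusion at 1 µL/min. Retention 48 h later offered familiar versus novel juvenile, scoring snout-to-cup contact. DI = (tN−tF)/(tN+tF).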

For data set [6], the system named is Mus musculus. In words: Pro-cognitive activity in C57Bl6 mouse assessed as attenuation of long-term memory deficit by measuring increase in exploration time for novel juvenile by measuring discrimination index at 50 nmol/uL, icv measured after 48 hrs by novel object recognition test. It is filed as functional. The method in brief:
as §3

Data set [7] has as its system Mus musculus. In words: Pro-cognitive activity in C57Bl6 mouse assessed as attenuation of long-term memory deficit by measuring increase in exploration time for novel object by measuring discrimination index at 25 nmol/uL, icv measured after 24 hrs by novel object recognition test.
For data set [8], the target named is Carbonic anhydrase 1 (Homo sapiens) (UniProt P00915). As to the kind of experiment: Binding affinity to human CA1 by phenol red dye based stopped flow CO2 hydration assay. In outline:
(§4)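 Purified recombinant human CA isoforms. CA-catalysed CO2 hydration was followed by stopped-flow with phenol red at 557 nm, taking initial rates over 10–100 s from at least six traces of the first 5–10% of reaction. Uncatalysed rates were subtracted. Activator stocks were 0.1 mM in deionised water, diluted down to 0.1 nM in assay buffer. K_A came from non-linear least-squares Michaelis–Menten fitting.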

In data set [9] the target is Carbonic anhydrase 2 (Homo sapiens) (UniProt P00918). In words: Binding affinity to human CA2 by phenol red dye based stopped flow CO2 hydration assay. In outline:
as §4

In data set [10] the target is Carbonic anhydrase 3 (Homo sapiens) (UniProt P07451). In words: Binding affinity to human CA3 by phenol red dye based stopped flow CO2 hydration assay. The following applies: filed as activator. The method in brief:
as §4

The target in data set [11] is Carbonic anhydrase 4 (Homo sapiens) (UniProt P22748). As to the kind of experiment: Binding affinity to human CA4 by phenol red dye based stopped flow CO2 hydration assay. The following applies: filed as activator. In outline:
as §4

In data set [12] the target is Carbonic anhydrase 5A, mitochondrial (Homo sapiens) (UniProt P35218). In words: Binding affinity to human CA5a by phenol red dye based stopped flow CO2 hydration assay. As to conditions: filed as activator. In outline: as §4
Chain of Carbonic anhydrase 5A, mitochondrial (Homo sapiens) (P35218 whole entry): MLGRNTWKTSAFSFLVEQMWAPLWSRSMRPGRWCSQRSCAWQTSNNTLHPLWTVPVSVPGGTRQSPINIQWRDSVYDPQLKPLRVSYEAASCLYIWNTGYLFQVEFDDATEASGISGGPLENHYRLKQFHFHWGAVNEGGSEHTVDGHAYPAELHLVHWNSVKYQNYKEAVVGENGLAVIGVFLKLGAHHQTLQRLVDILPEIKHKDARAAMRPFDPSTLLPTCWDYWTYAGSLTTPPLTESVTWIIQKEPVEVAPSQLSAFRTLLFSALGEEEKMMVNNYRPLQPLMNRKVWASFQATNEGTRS
The target in data set [13] is Carbonic anhydrase 5B, mitochondrial (Homo sapiens) (UniProt Q9Y2D0). In words: Binding affinity to human CA5b by phenol red dye based stopped flow CO2 hydration assay. As to conditions: filed as activator. The method in brief: as §4
Chain of Carbonic anhydrase 5B, mitochondrial (Homo sapiens) (Q9Y2D0 whole entry): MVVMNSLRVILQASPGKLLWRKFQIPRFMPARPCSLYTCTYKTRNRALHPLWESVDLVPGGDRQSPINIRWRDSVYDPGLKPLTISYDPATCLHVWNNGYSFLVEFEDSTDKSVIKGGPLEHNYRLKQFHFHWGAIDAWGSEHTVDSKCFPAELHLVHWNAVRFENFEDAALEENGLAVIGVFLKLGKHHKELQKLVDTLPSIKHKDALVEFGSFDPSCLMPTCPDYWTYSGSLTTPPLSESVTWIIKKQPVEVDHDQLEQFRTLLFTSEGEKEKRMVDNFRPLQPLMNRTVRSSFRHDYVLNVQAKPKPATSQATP
For data set [14], the target named is Carbonic anhydrase 6 (Homo sapiens) (UniProt P23280). In words: Binding affinity to human CA6 by phenol red dye based stopped flow CO2 hydration assay. In outline:
as §4

For data set [15], the target named is Carbonic anhydrase 7 (Homo sapiens) (UniProt P43166). In words: Binding affinity to human CA7 by phenol red dye based stopped flow CO2 hydration assay. The following applies: filed as activator. In outline:
as §4

Data set [16] has as its target Carbonic anhydrase 9 (Homo sapiens) (UniProt Q16790). As to the kind of experiment: Binding affinity to human CA9 by phenol red dye based stopped flow CO2 hydration assay. In outline:
as §4

Data set [17] concerns the target Carbonic anhydrase 12 (Homo sapiens) (UniProt O43570). As to the kind of experiment: Binding affinity to human CA12 by phenol red dye based stopped flow CO2 hydration assay. As to conditions: filed as activator. In outline: as §4
The target in data set [18] is Carbonic anhydrase 13 (Homo sapiens) (UniProt Q8N1Q1). In words: Binding affinity to human CA13 by phenol red dye based stopped flow CO2 hydration assay. The following applies: filed as activator. The method in brief: as §4
Chain of Carbonic anhydrase 13 (Homo sapiens) (Q8N1Q1 whole entry, looked up): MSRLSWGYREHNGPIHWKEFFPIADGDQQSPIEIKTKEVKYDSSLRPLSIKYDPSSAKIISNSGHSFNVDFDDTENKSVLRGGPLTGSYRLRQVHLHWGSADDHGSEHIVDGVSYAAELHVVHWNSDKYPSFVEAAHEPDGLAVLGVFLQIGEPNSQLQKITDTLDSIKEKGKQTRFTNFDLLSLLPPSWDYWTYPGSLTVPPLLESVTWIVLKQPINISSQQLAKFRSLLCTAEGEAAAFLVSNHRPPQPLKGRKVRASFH
Data set [19] has as its target Carbonic anhydrase 14 (Homo sapiens) (UniProt Q9ULX7). In words: Binding affinity to human CA14 by phenol red dye based stopped flow CO2 hydration assay. As to conditions: filed as activator. The method in brief:
as §4

For data set [20], the target named is T1, Amine oxidase [flavin-containing] A (Homo sapiens, UniProt P21397).
T1 sequence (P21397 whole entry): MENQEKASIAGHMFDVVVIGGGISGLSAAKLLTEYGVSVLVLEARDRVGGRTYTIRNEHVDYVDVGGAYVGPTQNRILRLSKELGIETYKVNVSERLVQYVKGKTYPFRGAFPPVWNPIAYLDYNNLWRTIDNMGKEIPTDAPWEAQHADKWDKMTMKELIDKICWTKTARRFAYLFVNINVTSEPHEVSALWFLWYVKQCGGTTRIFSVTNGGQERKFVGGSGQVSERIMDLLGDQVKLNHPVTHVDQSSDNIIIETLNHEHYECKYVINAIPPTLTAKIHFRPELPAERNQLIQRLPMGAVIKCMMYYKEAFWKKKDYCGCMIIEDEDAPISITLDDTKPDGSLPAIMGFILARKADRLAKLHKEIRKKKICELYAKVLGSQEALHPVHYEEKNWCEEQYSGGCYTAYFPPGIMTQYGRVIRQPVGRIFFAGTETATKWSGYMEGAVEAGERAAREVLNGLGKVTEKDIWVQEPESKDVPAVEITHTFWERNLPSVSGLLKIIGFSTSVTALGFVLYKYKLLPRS
In words: Inhibition of human recombinant MAO-A assessed as inhibition of 4-hydroxyquinoline formation using kynuramine as substrate by fluorescence spectrophotometry analysis. The method in brief: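 Recombinant human MAO-A with kynuramine as substrate. The 4-hydroxyquinoline product was quantified by fluorescence spectrophotometry, and IC50 values were determined.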

The test system of data set [21] is Mus musculus. In words: Pro-cognitive activity in C57Bl6 mouse assessed as attenuation of long-term memory deficit by measuring increase in exploration time for novel object at 25 nmol/uL, icv measured after 24 hrs by novel object recognition test. It is filed as functional, organism-based. The method in brief: as §1
The subject of data set [22] is Mus musculus. In words: Pro-cognitive activity in C57Bl6 mouse assessed as attenuation of long-term memory deficit by measuring increase in exploration time for novel object by measuring discrimination index at 25 nmol/uL, icv measured after 48 hrs by novel object recognition test. In kind it is functional.
Data set [23] is described as follows: Toxicity in C57Bl6 mouse assessed as reduction in distance travel at 50 nmol/uL administered directly into lateral ventricle by open field test. As to conditions: in vivo, icv_or_intrathecal. In outline:
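Cannulated adult male C57Bl6 mice were placed in a 60×70 cm open-field arena 30 min after a 5 µL lateral-ventricle infusion. Total distance travelled over a 5-min session was recorded by overhead video tracking.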

Data set [24] can be described thus: Toxicity in overnight fasted C57Bl6 mouse assessed as reduction in food intake at 50 nmol/uL administered directly into lateral ventricle measured for 2 hrs. As to conditions: in vivo, icv_or_intrathecal. The method in brief: (§5)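 Overnight-fasted male C57Bl6 mice received a lateral-ventricle infusion. Food was presented 30 min later, and intake was recorded at 0.5 h intervals over 2 h as cumulative consumption corrected for body weight; n = 8–9 per group.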

The subject of data set [25] is Mus musculus. In words: Ex vivo activation of C57Bl6 mouse cortex homogenate CA assessed as increase in protein activity at 50 nmol/uL, icv measured after 30 mins by stopped flow spectrophotometric method. In kind it is functional, organism-based. The method in brief:
(§6)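 Adult male C57Bl6 mice with lateral-ventricle cannulae received 5 µL at 1 µL/min. After 30 min, cortex and hippocampus were dissected on ice, homogenised in 20 mM Hepes pH 7.5 and spun at 20000g for 30 min. Stopped-flow CO2 hydration used 0.2 mM phenol red (557 nm), 20 mM NaClO4, 20°C and 1.7–17 mM CO2. Activity is expressed as % of vehicle mean; 6 mice/group.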

Data set [26] concerns Mus musculus. As to the kind of experiment: Ex vivo activation of C57Bl6 mouse hippocampus homogenate CA assessed as increase in protein activity at 50 nmol/uL, icv measured after 30 mins by stopped flow spectrophotometric method. It is filed as functional, organism-based. In outline:
as §6

A short description of data set [27]: Toxicity in overnight fasted C57Bl6 mouse assessed as reduction in food intake at 50 nmol/uL administered directly into lateral ventricle measured for 30 mins. The following applies: in vivo, icv_or_intrathecal, 0.5 h. In outline:
as §5

The source made the active and inactive calls. The rule behind the calls is not given here.

Chain of Carbonic anhydrase 6 (Homo sapiens) (P23280 whole entry): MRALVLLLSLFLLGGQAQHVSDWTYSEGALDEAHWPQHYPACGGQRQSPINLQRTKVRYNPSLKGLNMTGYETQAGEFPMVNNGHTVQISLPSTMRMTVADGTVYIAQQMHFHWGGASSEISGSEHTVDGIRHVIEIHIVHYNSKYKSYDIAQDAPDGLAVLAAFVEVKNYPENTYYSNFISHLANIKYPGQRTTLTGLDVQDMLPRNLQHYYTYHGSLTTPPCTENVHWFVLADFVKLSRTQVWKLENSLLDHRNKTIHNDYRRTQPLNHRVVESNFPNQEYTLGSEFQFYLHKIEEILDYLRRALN
Chain of Carbonic anhydrase 7 (Homo sapiens) (P43166 whole entry): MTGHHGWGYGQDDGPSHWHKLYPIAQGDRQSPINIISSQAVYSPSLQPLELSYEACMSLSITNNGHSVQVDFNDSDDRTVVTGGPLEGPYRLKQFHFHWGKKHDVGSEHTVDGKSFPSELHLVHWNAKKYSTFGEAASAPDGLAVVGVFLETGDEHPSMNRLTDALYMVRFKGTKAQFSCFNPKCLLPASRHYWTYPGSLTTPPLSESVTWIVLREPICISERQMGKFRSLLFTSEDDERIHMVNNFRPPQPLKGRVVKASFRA
Chain of Carbonic anhydrase 14 (Homo sapiens) (Q9ULX7 whole entry): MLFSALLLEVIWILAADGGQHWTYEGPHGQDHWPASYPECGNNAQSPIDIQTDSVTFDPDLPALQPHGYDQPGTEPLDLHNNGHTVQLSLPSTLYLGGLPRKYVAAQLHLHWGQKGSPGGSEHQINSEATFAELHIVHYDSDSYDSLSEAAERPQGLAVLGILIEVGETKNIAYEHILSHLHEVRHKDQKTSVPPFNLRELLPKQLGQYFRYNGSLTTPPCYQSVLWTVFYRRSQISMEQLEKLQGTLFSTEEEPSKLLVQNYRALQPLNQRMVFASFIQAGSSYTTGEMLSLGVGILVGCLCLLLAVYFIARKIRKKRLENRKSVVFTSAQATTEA
Chain of Carbonic anhydrase 3 (Homo sapiens) (P07451 whole entry): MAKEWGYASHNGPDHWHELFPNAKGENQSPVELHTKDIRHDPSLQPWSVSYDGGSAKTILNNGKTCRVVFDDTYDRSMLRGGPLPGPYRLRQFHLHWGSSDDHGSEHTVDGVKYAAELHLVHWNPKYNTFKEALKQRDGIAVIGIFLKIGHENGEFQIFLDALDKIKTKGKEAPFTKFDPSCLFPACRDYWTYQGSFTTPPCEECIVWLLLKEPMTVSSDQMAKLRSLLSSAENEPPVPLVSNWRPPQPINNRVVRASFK
Chain of Carbonic anhydrase 12 (Homo sapiens) (O43570 whole entry): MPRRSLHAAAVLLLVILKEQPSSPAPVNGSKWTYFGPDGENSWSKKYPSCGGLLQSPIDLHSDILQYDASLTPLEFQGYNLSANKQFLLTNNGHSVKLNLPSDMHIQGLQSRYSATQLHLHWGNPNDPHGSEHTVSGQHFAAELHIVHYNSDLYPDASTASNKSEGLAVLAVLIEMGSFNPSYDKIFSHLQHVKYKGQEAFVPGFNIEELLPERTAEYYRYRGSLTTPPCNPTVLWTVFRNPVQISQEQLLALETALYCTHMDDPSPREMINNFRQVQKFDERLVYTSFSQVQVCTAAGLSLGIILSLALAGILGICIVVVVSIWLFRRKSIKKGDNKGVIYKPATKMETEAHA
Chain of Carbonic anhydrase 1 (Homo sapiens) (P00915 2-261 limits assumed): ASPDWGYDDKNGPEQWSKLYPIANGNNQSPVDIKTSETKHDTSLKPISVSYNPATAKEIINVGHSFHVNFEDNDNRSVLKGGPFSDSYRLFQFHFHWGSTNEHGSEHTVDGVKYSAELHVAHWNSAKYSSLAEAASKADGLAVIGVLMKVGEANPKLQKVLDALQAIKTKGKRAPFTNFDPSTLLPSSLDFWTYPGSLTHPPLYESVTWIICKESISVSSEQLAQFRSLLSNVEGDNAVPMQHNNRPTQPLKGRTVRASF
Chain of Carbonic anhydrase 4 (Homo sapiens) (P22748 whole entry): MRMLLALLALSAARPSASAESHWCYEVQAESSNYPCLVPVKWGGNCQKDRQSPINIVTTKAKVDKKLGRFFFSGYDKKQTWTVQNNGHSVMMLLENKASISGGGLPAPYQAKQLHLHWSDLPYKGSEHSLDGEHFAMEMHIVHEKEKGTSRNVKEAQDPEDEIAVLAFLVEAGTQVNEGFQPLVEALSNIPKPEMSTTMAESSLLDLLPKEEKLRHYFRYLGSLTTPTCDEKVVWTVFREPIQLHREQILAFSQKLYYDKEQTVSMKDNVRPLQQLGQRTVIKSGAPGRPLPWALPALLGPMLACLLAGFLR

Regarding `N[C@H](Cc1ccccc1)C(=O)O` [D-PHENYLALANINE], the outcome in data set [1] and in [4] was Active. For the same compound, the Activity_index is 0.375 in data set [2], 0.009 in data set [5], 0.291 in [6] and 0.075 in data set [7]. Besides, the result in data set [3] was inactive.
For `CC(N)C[Se]c1ccccc1` (configuration not stated), the Ka in [8] (filed as activator) was 9.9 µM; in data set [9] it was above 100 µM; in data set [10], 14.3 µM; in data set [11], 8.6 µM; in data set [12] it was 14.7 µM; in data set [13] it was 26.3 µM. The Ka in data set [14] (filed as activator) was determined as 57.2 µM; in [15] it was 20.6 µM; in data set [16] (filed as activator) it was 49.6 µM; in [17] it was 59.5 µM; in data set [18] it was 58.6 µM; in data set [19] it was 9.9 µM. Further, the IC50 – broadly, the concentration at which inhibition is half-maximal – in data set [20] is 9.79 µM. The outcome in [21] and in [3] was inactive. Besides, the result in data set [1], in [4], in data set [25] and in data set [26] was Active. For the same compound, the Activity_index in data set [2] is given as 0.206; in [22] it was 0.006; in data set [5], 0.011; in data set [6], 0.156. Further, the Activity result in data set [23] and in data set [24] was “Non-Toxic” in each case.
`CC(N)Cc1ccccc1` (configuration not stated) [AMPHETAMINE]: the Ka is above 150 µM in [8]; above 150 µM in data set [9]; 87.7 µM in [10]; 0.094 µM in data set [11]; 0.81 µM in data set [12]; 2.56 µM in data set [13]. For the same compound, the Ka is above 150 µM in data set [14]; 0.91 µM in data set [15]; above 150 µM in data set [16]; 0.64 µM in data set [17]; 24.1 µM in [18]; 9.15 µM in [19]. In addition, the Activity result in [23], in [24] and in data set [27] was “Toxic” throughout.
